DENV2 CPE rescue = DENV2-induced cell death inhibition; DENV2-infected cells, cytopathic effect rescue, plate reader; hit rate 1.7% among 350,000; CPE inhibition, % at 9.99 µM; in the data active = CPE inhibition above about 20%, passing the limit was not always enough; inconclusive = no clear call, values can overlap the other calls; tested in BHK-21 cells;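 also: 0% = median of neutral control wells and 100% = median of positive control wells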
S100A4 MyoIIA = S100A4-myosin IIA interaction inhibition | P26447 | S100A4/TAMRA-MyoIIA peptide fluorescence polarization | inhibition, % at 10.7 µM | hit rate 0.14% among 360,000 | AID 652163;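 active = mean inhibition of at least 70% across replicates, with every replicate also reaching that level; inconclusive = mean inhibition reaches 70% but some replicates fall short; inactive = mean inhibition below 70%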
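assay system = human S100A4 monomer with TAMRA-labelled myosin IIA peptide | also added = labelled myosin peptide probe, 5 nM | incubation = 5 min between mix addition and reading | control set = DMSO and TFP controls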
CaV13 FRET inh = Disruptors of the CACNA1D IQ motif to Ca2+-dependent inactivation inhibitor domain association, primary screening, Förster resonance energy transfer in intact living …; hit rate 0.098% among 340,000; inhibition, % at 12.3 µM; HEK cells, CFP/YFP FRET ICDI-IQ, plate reader, 10 min; percent FRET-ratio fall versus neutral wells;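 active = mean replicate inhibition of at least 30% and at least 1% of replicates passing that level; inconclusive = only one of the two criteria is met; inactive = neither criterion is met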;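 also: 0% = median of the neutral control wells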
MLL AF4-AF9 inh = inhibitors of human MLL-AF4/AF9 interaction | AlphaScreen, biotin-AF4 peptide binding to FLAG-AF9 | inhibition, % at 10 µM | hit rate 0.47% among 350,000;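 active = every replicate reaching a set inhibition limit, whatever the replicate mean, cut at about 25% in these data; inconclusive = mean inhibition reaches that limit but some replicates miss it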;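 also: 0% = plate neutral control median and 100% = total signal loss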
Target sequence (P42568 whole entry, looked up): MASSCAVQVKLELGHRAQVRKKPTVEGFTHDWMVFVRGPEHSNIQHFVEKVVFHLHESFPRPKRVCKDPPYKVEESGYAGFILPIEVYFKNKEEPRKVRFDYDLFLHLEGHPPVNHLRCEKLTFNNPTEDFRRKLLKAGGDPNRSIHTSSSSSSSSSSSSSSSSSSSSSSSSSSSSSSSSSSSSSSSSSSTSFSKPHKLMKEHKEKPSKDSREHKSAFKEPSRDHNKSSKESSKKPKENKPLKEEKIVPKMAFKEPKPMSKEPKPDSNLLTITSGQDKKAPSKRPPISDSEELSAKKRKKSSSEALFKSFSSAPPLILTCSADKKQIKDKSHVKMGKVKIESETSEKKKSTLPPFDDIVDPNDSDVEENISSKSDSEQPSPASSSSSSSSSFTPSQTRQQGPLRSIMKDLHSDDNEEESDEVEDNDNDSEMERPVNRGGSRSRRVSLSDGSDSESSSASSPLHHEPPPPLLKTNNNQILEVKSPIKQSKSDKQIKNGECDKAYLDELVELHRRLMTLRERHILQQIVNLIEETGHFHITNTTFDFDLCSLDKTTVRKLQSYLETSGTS
SIRT5 block = inhibitors of human sirtuin-5 desuccinylase | Purified SirT5, succinyl-peptide AMC, trypsin-coupled fluorescence | Q9NXA8 | hit rate 1.1% among 330,000 | inhibition, % at 15 µM | AID 652115; in the data active = inhibition above about 15%; inconclusive = no clear call, values can overlap the other calls
The depositor's hits bear a star; ? = inconclusive; · = no result given; ! = a repeat was not active. Most compounds without a hit are left out; they make up all but 2.7% or so of the library.

SMILES	DENV2 CPE rescue	S100A4 MyoIIA	CaV13 FRET inh	MLL AF4-AF9 inh	SIRT5 block
C[C@H]1CCCCO[C@H](CN(C)C(=O)CCCN(C)C)[C@@H](C)CN([C@@H](C)CO)C(=O)c2cc(NS(C)(=O)=O)ccc2O1	-1.8	1.6	·	-3.1	-1.8
CCOC(=O)C1=C(CN2CCOCC2)NC(=O)NC1c1cccc([N+](=O)[O-])c1 (configuration not stated)	-1.1	-7.9	-4.0	1.5	16.1*
COC(=O)[C@@](C)(O)C1(C(=O)SC(C)(C)C)CC1	130.0*	-2.4	-9.9	-1.1	·
C[C@@H]1CN([C@@H](C)CO)S(=O)(=O)c2ccc(-c3cccnc3)cc2O[C@@H]1CN(C)C(=O)C1CCC1	?	2.4	·	2.6	-4.4
CCOC(=O)[C@]12CCC=C1N(CCC1=CCCCC1)C(=O)[C@H](CC(=O)NCc1ccccc1)C2	-8.9	-2.3	-3.6	0.8	-11.0
CN1CCN(C(=O)c2cc3c(c(-c4cccc(C5=CCCC5)c4)n2)[C@H](CCO)N([S@@](=O)C(C)(C)C)C3)CC1	-1.6	-34.7	·	-5.9	-1.1
C[C@@H]1CN([C@H](C)CO)C(=O)c2cc(C#Cc3ccncc3)cnc2O[C@H]1CN(C)C(=O)CN(C)C	-2.0	-5.0	·	-7.5	-9.3
CC1CCCN(C2=C(NS(=O)(=O)c3ccc(Br)cc3)C(=O)c3ccccc3C2=O)C1 (configuration not stated)	-1.5	2.6	-6.9	-8.0	-0.4
COc1ccc(S(=O)(=O)N(C)C[C@@H]2Oc3ccc(NC(=O)C4CCCCC4)cc3CC(=O)N([C@H](C)CO)C[C@@H]2C)cc1	5.6	8.9	·	2.5	-8.0
CC(C)NC(=O)N[C@H]1C[C@@H]2O[C@@H](CO)CC[C@@H]2O[C@@H]1CCc1ccc(-c2ccccc2F)cc1	1.4	-9.2	·	33.1*	-2.2
Cc1ccc(S(=O)(=O)N2CCCOC2CNC(=O)C(=O)NCc2ccc3c(c2)OCO3)cc1 (configuration not stated)	4.8	-6.8	-2.5	0.6	-3.9
C[C@@H](NC(=O)C[C@H]1CC[C@H](NC(=O)C2CC2)[C@@H](CO)O1)c1ccccc1	-3.9	6.0	·	-2.1	16.6*
CN(C[C@H]1[C@@H](c2ccccc2)[C@H](CO)N1C(=O)C1CC1)C(=O)c1ccccn1	-7.2	·	·	·	·
C/C(=N/NS(=O)(=O)c1ccc(C)cc1)c1c(O)c2ccccc2oc1=O	-6.3	-0.7	1.3	5.7	28.5*
CS(=O)(=O)N[C@@H]1C[C@@H]2O[C@@H](CO)CC[C@@H]2O[C@@H]1CCc1ccc(-c2ccccc2F)cc1	21.4*	-1.9	·	-3.4	2.6
C[C@H](CO)N1C[C@H](C)[C@@H](CN(C)Cc2ccc(C(=O)O)cc2)Oc2cc(/C=C/c3ccccc3)ccc2S1(=O)=O	2.7	17.8	·	3.9	103.9*
O=C(CCN1CCCCC1)N[C@@H]1CC[C@H](CCNC(=O)c2cc(Cl)cc(Cl)c2)O[C@H]1CO	0.0	4.5	·	11.9	-0.4
C[C@@H]1CN([C@@H](C)CO)C(=O)c2cc(C#CCN(C)C)cnc2O[C@H]1CN(C)Cc1ccc(-c2ccccc2)cc1	-2.6	2.0	·	33.9*!	-1.5
CCC(=O)Nc1ccc2c(c1)OC[C@@H](C)N(Cc1ccccc1F)C[C@@H](C)[C@@H](OC)CN(C)C2=O	-0.5	-0.9	-6.2	3.3	29.8*!
O=C1C(NS(=O)(=O)c2ccc(Br)cc2)=C(N2CCCCC2)C(=O)c2ccccc21	-4.4	4.0	-15.7	38.0*	2.6
COc1ccc(S(=O)(=O)N(C)C[C@H]2Oc3c(NS(=O)(=O)c4ccc(Cl)cc4)cccc3C(=O)N([C@@H](C)CO)C[C@H]2C)cc1	1.0	·	·	·	·
C[C@@H]1CN([C@@H](C)CO)C(=O)c2cccc(NC(=O)CCCCCC(=O)Nc3ccccc3N)c2O[C@@H]1CN(C)S(=O)(=O)c1cccs1	-14.4	7.3	·	-1.3	4.1
COc1ccc(N2CCN(C3CCCN(S(=O)(=O)c4ccc(C)cc4C)C3)CC2)cc1 (configuration not stated)	-2.5	8.5	-6.9	31.6*	-5.6
